Measured values reported in PMC12099175 (Chemistry (Weinheim an Der Bergstrasse, Germany), 2025).
Entries after “also recorded” stand apart in the source; their conditions may differ. No end group written: not given here.

Experiments:
Type in all cases: physicochemical
[1] = AFM surface morphology of amyloid fibrils; conditions: 1.5 mg/mL, pH 3.8, 24 h mixing at 37 °C, 5 µL dried on mica
Method in brief: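 Hexapeptide at a final 1.5 mg/mL, pH 3.8, was stirred at 500–600 rpm at 37 °C for 24 h. This was the same stock used for FTIR and ECD. The 24-h solution was dropped on freshly cleaved mica and vacuum-dried for 24 h. Images were taken in dynamic mode near densely packed areas, with a 10×10 µm window and 512 pixels per line.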

[2] = Amyloid formation monitored by time-dependent far-UV ECD spectroscopy; conditions: for amyloidogenicity overall (in words): all tested conditions (H2O, 10% EtOH, 50% MeOH), FTIR, AFM; for amyloidogenicity overall (in words) / amyloid formation in 10% EtOH (in words) / amyloid formation in 50% MeOH (in words): ECD; for amyloid formation in 10% EtOH (in words): 10% EtOH:90% H2O (ε = 68.742); for amyloid formation in 10% EtOH (in words) / time to form amyloid in 50% MeOH / amyloid formation in 50% MeOH (in words) / time to form β-sheets / B-type ECD spectrum in water: 37 °C; for amyloid formation in 10% EtOH (in words) / amyloid formation in 50% MeOH (in words) / time to form β-sheets / B-type ECD spectrum in water: stirred 500–600 rpm; for time to form amyloid in 50% MeOH / amyloid formation in 50% MeOH (in words): 50% MeOH:50% H2O (ε = 51.347); for time to form amyloid in 50% MeOH: stirred; for time to form amyloid in 50% MeOH / time to form β-sheets / B-type ECD spectrum in water: ECD read-out; for time to form β-sheets / B-type ECD spectrum in water: 100% H2O
Method in brief: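 Peptides were dissolved at 0.15–1.50 mg/mL in water, 10% EtOH or 50% MeOH. Concentration was set by A280 of 5-fold dilutions (ε Tyr 1280, Trp 5690 M⁻¹ cm⁻¹), with pH adjusted by NaOH/HCl. Samples were stirred at 500–600 rpm, 37 °C, and measured directly at 0–168 h. Spectra covered 185–260 nm, 0.1 mm cell, 25 °C, three scans averaged, solvent-subtracted, Savitzky–Golay smoothed, and converted to mean residue ellipticity.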

[3] = Water solubility / peptide concentration needed for amyloid formation; conditions: pure water

| Substance | AFM morphology (in words) [1] | amyloidogenicity overall (in words) [2] | amyloid formation in 10% EtOH (in words) [2] | time to form amyloid in 50% MeOH [2] | amyloid formation in 50% MeOH (in words) [2] | water solubility (in words) [3] | time to form β-sheets / B-type ECD spectrum in water [2] [h] | ECD mean residue ellipticity Θ, positive maximum at 208 nm ([2]; B-type spectrum after 24 hours) | ECD mean residue ellipticity Θ at 202 nm ([2]; 50% MeOH, B-type signal) [deg cm^2 dmol^−1] |
| --- | --- | --- | --- | --- | --- | --- | --- | --- | --- |
| GNNQQNY [GNNQQNY, reference compound] | Fibrillar amyloid formation | – | – | – | – | – | – | – | – |
| LNIQWL [LNIQWL] | granular | remains amyloidogenic | – | – | – | – | – | – | – |
| LNQQNY [LNQQNY] | – | highly amyloidogenic | forms amyloid very slowly | ≤ 24 h | – | – | – | – | – |
| LYIQNL [LYIQNL] | – | highly amyloidogenic | form amyloid | – | form amyloid | – | – | – | – |
| LYIQNY [LYIQNY] | – | highly amyloidogenic | rapid amyloid formation | – | rapid amyloid formation; also recorded: faster assembly | water‐soluble | – | – | – |
| LYIQWL [LYIQWL] | Fibrillar amyloid formation | highly amyloidogenic | form amyloid | – | form amyloid | – | 1 | – | – |
| LYQQNY [LYQQNY] | – | highly amyloidogenic | Amyloid formation is confirmed | – | Amyloid formation is confirmed | – | – | ~+57000 deg cm^2 dmol^−1 | – |
| NNIQWL [NNIQWL] | no evidence of filament formation | did not form amyloid under any of the tested conditions | – | – | – | – | – | – | – |
| NNQQNL [NNQQNL] | empty AFM image | – | – | – | very slow amyloid formation | – | – | – | – |
| NNQQNY [NNQQNY] | Fibrillar amyloid formation | highly amyloidogenic | preventing amyloid formation | within hours; also recorded: a few hours | β‐sheets formed; also recorded: forms amyloid in 50% MeOH | highly water‐soluble | – | – | ~53000 |
| NNQQWL [NNQQWL] | no detectable structures | resists amyloid formation | – | – | No amyloid formation was observed | – | > 144 | – | – |
